Compound activity (PubChem BioAssay)
Rows were chosen to be rich in hits. Some 1.9% of all compounds tested hit in one or more screens of this group.
SKN-1 inh: inhibitors of C. elegans SKN-1 | inhibition, % at 21.8 µM | 0.49% of 360,000 active | AID 624304 | C. elegans VP596 Pgst-4::GFP/RFP ratio, acrylamide-induced, 24 h;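 active = interference check ratio from 0.5 to 1.5 plus GFP to RFP signal ratio inhibition reaching or exceeding a fixed threshold, cut at about 30% in these data, passing the limit was not always enough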
Rev-erbA mod: modulates human Rev-erb alpha binding to DNA; AID 1259318; P20393; Rev-erbα–FITC-DNA binding, fluorescence polarization, 90 min; activity, % at 10 µM; 0.79% of 370,000 active;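 active = activity above about 14%, limit read from the data; passing the limit was not always enough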;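 also: 0% = DMSO wells with 35 nM protein and 100% = DMSO wells with 750 nM protein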
Target sequence (P20393 whole entry, looked up): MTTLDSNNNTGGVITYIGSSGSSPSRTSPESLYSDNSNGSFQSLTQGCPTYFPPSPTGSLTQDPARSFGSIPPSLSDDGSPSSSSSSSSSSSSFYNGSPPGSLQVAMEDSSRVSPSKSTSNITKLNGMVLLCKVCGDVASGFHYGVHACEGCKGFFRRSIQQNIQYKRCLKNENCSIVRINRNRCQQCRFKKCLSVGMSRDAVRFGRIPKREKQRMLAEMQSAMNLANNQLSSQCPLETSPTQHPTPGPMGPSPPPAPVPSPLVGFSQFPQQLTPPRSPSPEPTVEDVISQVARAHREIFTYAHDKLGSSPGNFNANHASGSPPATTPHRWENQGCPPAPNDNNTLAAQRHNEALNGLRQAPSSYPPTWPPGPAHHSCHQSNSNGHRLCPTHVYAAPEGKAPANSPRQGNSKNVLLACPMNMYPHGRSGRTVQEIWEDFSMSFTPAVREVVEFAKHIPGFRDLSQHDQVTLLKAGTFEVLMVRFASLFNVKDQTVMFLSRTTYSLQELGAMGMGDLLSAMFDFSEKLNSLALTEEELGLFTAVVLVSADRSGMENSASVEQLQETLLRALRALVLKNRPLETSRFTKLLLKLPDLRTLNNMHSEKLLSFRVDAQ
NR2E3 ag-1: NR2E3 (human) agonism | inhibition of corepressor binding, % at 4.78 µM | GST-NR2E3/biotin-RetCOR TR-FRET, 1536-well | 0.12% of 320,000 active | Q9Y5X4 | AID 2300;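 active = percent inhibition above the cutoff of mean plus 3 SD of all tested compounds, set per screening campaign, cut at about 20% in these data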;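 also: 0% = DMSO wells and 100% = biotin wells as full block of FRET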
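Material: NR2E3–RetCOR corepressor complex | Quantity: 1.35 nM GST-tagged NR2E3 final | Schedule: 5 h at 4 °C | Replication: Singlicate compound wells | Reagent: RetCOR corepressor, biotinylated, 7 nM | Controls: Biotin wells as high control, 0.6% DMSO wells as low control | Signal: TR-FRET, Eu(K)-anti-GST donor, streptavidin-D2 acceptor, ex 340, em 617/671 nm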
NR2E3 ag-2: activates human NR2E3 receptor. inhibition of corepressor binding, % at 3.98 µM. 0.35% of 360,000 active. AID 602229. CHO-S Gal4-NCOR/VP16-NR2E3 two-hybrid, luciferase. Q9Y5X4;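 active = inhibition above the mean of all tested compounds plus 3 SD, cut at about 70% in these data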;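 also: 0% = DMSO with NR2E3 transfected cells and 100% = cells lacking NR2E3 construct; higher means lower luciferase signal from less NR2E3 corepressor binding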
MT1-MMP act inh: MT1-MMP (human) activation inhibition; AID 651647; 0.061% of 360,000 active; P50281; GFP/RFP ratio change, % at 20 µM; HT1080 RFP-PRO-GFP cells, GFP/RFP ratio fluorescence, overnight; percent of plate control window, DMSO zero;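 active = GFP/RFP ratio change of at least 30% with cell ATP level not reduced by more than half and red fluorescence within 50% of control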
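Read-out: GFP/RFP fluorescence ratio; Test system: RFP-PRO-GFP reporter HT1080 cells; Compound dosing: single-point 20 µM compound, 1% DMSO; Times: overnight compound exposure at 37 °C.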
PG9 binder: small molecules binding HIV-1 gp120 antibody PG9; TR-FRET gp120-PG9 antibody binding; 0.43% of 360,000 active; inhibition, % at 6.7 µM; in the data active = inhibition above about 8.5%
* = called active by the depositor; . = no result shown.

SMILES	SKN-1 inh	Rev-erbA mod	NR2E3 ag-1	NR2E3 ag-2	MT1-MMP act inh	PG9 binder
CCOC(=O)c1sc(NC(=O)c2ccc(=O)[nH]c2)nc1C	4.7	-0.9	-1.3	-25.4	-0.2	-1.0
Cc1cc(=O)oc2cc(OCC3CC(c4ccc(N(C)C)cc4)=NO3)ccc12 (stereo not given)	-12.1	7.1	0.7	-4.5	-3.9	0.3
CC(=O)N1CCN(c2ccc(N3CCN(C(C)=O)[C@H](C)C3)c(C)c2)[C@H](C)C1	.	-0.5	.	.	.	-0.7
Fc1ccc(OCc2nc3ccccc3s2)cc1	38.3*	4.3	3.0	-142.8	-4.3	1.1
COc1ccc(CN2C[C@@]3(O)CC[C@@H](O)[C@@H](OC)[C@@H]3[C@@](C)(O)[C@@H]2CC=C(C)C)cc1	.	-6.2	.	.	.	1.2
Clc1ccc(CSc2ncn(-c3ccccc3)n2)cc1	76.5*	-0.1	-1.6	-15.1	-3.7	2.3
CCCC/C=C1/[C@@H](CC)N(Cc2ccc(OC)cc2OC)C2=N[C@H](c3ccccc3)CC(=O)N21	.	-5.7	.	.	.	.
O=C(NNC(=O)c1ccccc1-n1cccc1)c1ccc(Cl)cc1	37.0*	-5.5	3.0	-22.4	6.0	0.2
O=C(COc1ncnc2c(Cl)cc(Cl)cc12)N1CCCCC1	29.6*	-1.1	5.2	2.7	2.2	1.4
CCOC(=O)Nc1nc(-c2ccc(Cl)cc2Cl)cs1	57.1*	3.6	-0.3	-42.5	-0.9	-2.5
N#Cc1cc2c(nc1SCC(=O)Nc1sc3c(c1C#N)CCC3)CCC2	10.6	9.3	-3.0	-30.1	-44.5	0.5
CCCN1C(=O)/C(=C/c2c(NCCCOCC)nc3c(C)cccn3c2=O)SC1=S	8.8	-3.3	.	-1.1	-176.0	0.0
C=CCn1c(SCC(=O)c2c(N)n(C)c(=O)n(C)c2=O)nnc1-c1ccoc1C	35.2*	-0.1	.	-9.6	-2.0	-1.5
CCOc1ccc2c(ccc(/C=C/c3cc(C)c4cccnc4c3O)[n+]2C)c1	17.6	.	.	-16.0	29.1	.
O=C(NCCN1C(=O)C2C3C=CC(C3)C2C1=O)Nc1ccccc1O (stereo not given)	38.0*	-3.9	-2.3	-26.7	0.9	-3.7
CCSc1nc(COC(=O)NC)c(COC(=O)NC)n1C	-8.1	3.0	.	-15.2	0.9	5.0
COC(=O)C1CN(Cc2cn(Cc3ccc(C)cc3)nn2)CCS(=O)(=O)N1Cc1ccc(OC)cc1 (stereo not given)	.	0.1	.	.	.	.
O=C(NNC(=O)c1ccccc1-n1cccc1)c1ccc(Cl)c(Cl)c1	13.6	-1.2	-0.3	-1.5	-2.0	-0.1
Fc1ccc(N2CCN(c3cnc4ccccc4n3)CC2)cc1	63.0*	-0.8	1.9	-149.9	-0.1	0.4
O=C1CCCC(=O)C1C(=O)c1ccc(C(F)(F)F)cc1[N+](=O)[O-]	.	-8.3	.	.	.	.
CC(=O)Nc1cc(C(F)(F)F)ccc1OCC1CCCO1 (stereo not given)	36.5*	-2.6	0.7	-24.0	1.6	-2.4
CCOC(=O)[C@@]12CCCC3=C1N(CCC3)C(=O)[C@H]2CC(=O)NCc1ccc(OC)c(OC)c1	.	3.5	.	.	.	.
O=C(O)CCC1c2cc3c4cc2OC2Oc5cc6c(cc51)C(CCC(=O)O)c1cc5c7cc1OC(O6)c1cc6cc(c1)Oc1cc(cc(C(=O)O)c1)Oc1cc8cc(c1)C(Oc1cc(c(cc1C5CCC(=O)O)C3CCC(=O)O)OC(O4)c1cc(cc(c1)Oc1cc(cc(C(=O)O)c1)O8)Oc1cc(cc(C(=O)O)c1)Oc1cc(cc2c1)Oc1cc(cc(C(=O)O)c1)O6)O7 (stereo not given)	.	.	20.8*	.	.	.
Cc1noc(C)c1CSc1nc2ccccc2[nH]1	10.9	-2.2	3.5	-11.9	-0.2	0.7
O=C(c1ccncc1)N(Cc1ccco1)Cc1cc2ccccc2[nH]c1=O	-0.3	4.3	1.0	-1.0	5.1	-1.8
SMILES	SKN-1 inh	Rev-erbA mod	NR2E3 ag-1	NR2E3 ag-2	MT1-MMP act inh	PG9 binder
O[C@@H](COc1cccc2ncccc12)CN1CCN(C2c3ccccc3[C@@H]3[C@H](c4ccccc42)C3(F)F)CC1 (stereo not given in full)	.	-1.6	.	.	.	.
O=C(Nc1cc(C(F)(F)F)ccc1N1CCCCC1)C1=COCCO1	39.3*	-3.8	.	-0.2	-0.1	-1.2
CN1/C(=C\C=N\O)C(C)(C)c2ccccc21	15.7	-0.3	1.3	11.7	2.5	-2.4
CC(C)Cn1c(N)c(C(=O)CSc2nnnn2-c2ccc(Cl)cc2)c(=O)n(C)c1=O	1.2	-1.2	.	-7.5	1.8	0.0
O=[N+]([O-])c1cccc2ccc(/C=C/c3ccc(F)cc3)nc12	36.5*	-6.5	-1.2	-83.6	2.8	-2.6
Cc1ccc(C(=O)CSC2=C(C#N)C(c3ccco3)C3=C(CC(C)(C)CC3=O)N2)cc1 (stereo not given)	27.6*	-3.4	2.8	3.5	-0.5	0.8
O=C(Nc1ccc(Br)c(Cl)c1)c1ccco1	86.2*	10.7	-0.6	-73.0	-0.9	0.3
O=C(Nc1ccc(-c2nc3cccnc3s2)cc1)c1ccco1	46.1*	0.2	3.0	-128.9	-0.7	-0.1
Brc1ccc(/C=N/Nc2ccc3ccccc3n2)cc1	45.2*	2.9	2.4	-150.8	.	0.6
CCN(c1ccccc1)S(=O)(=O)c1cccc(C(=O)Nc2ccc(C)cn2)c1	48.2*	-1.2	0.7	-15.6	1.6	-0.2
Nc1ccc(C=C2C=Cc3ccccc32)cc1	52.4*	-5.7	.	-82.9	3.5	-1.8
COc1ccc(N(CC(=O)NC2CCCCC2)C(=O)CNC(=O)c2cccs2)cc1	41.0*	8.4	-0.2	-21.0	-0.3	0.6
CCOC(=O)[C@]12CCCCC/C=C\1N(CCc1ccc(Cl)cc1)C(=O)[C@H]2CC(=O)NCc1ccc(OC)c(OC)c1	.	-3.7	.	.	.	.
c1ccc(OCc2nc3ccccc3s2)cc1	48.5*	-5.3	-3.4	-135.9	0.2	0.5
Oc1ccc(N=Nc2ccc3ccccc3c2)cc1	45.8*	-2.1	-0.1	-151.7	1.7	-0.1
CCOC(=O)c1c(N2C(=O)Nc3cc(Cl)c(Cl)cc3N2O)sc2c1CCCCC2	-0.9	.	0.3	91.6*	-3.9	.
COCCCNC(=O)c1cn(CC(C)C)c(=O)c2c1c1ccccc1n2C	50.4*	2.9	2.4	13.9	2.4	-2.1
Cc1nc2ccc(NS(=O)(=O)c3ccc(F)cc3F)cc2s1	0.5	-2.2	0.4	16.4	-8.8	-0.9
CC(C)CCNC(=O)NC(=O)COC(=O)/C=C/c1cnc2ccccc2n1	37.3*	-1.8	-6.0	0.4	-3.7	-0.8
CCOc1cc(CNCCSc2nnnn2C)cc(Br)c1OCc1ccccc1F	39.1*	-3.7	2.9	1.6	-2.1	-2.0
Cc1cc(C)c(NC(=O)COC(=O)C2CCN(c3ccc(C(F)(F)F)cn3)CC2)c(Cl)c1	35.9*	5.5	1.7	-15.0	2.9	-1.4
CC(C)OC(=O)CSc1nnc(SCc2cccc3ccccc23)s1	32.2*	2.4	-1.8	-0.3	-1.9	-2.0
O=C(Nc1ccc(OC(F)(F)F)cc1)Nc1nc2ncccn2c1-c1ccc(C(F)(F)F)cc1	.	1.5	.	.	.	.
